Experiments:
[1] = test system: Human betaherpesvirus 5; assay: Tested in vitro for antiviral activity against human cytomegalovirus (HCMV) in yield reduction assay.; type: functional; conditions: Human betaherpesvirus 5; read-out: IC90
[2] = test system: L1210; assay: Tested in vitro for antiproliferative activity against growth rate of L1210 cells.(delayed growth inhibition); type: functional, Mus musculus; design: concentration or dose not given beside the values
How it was run: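 L1210 cells were grown in static suspension in Fischer's medium with drug for 4 days. Growth rate was the control-to-treated ratio of population doubling times. For delayed inhibition it was taken over 48–96 h, when control doubling time averaged 22 h. IC50 is the concentration halving growth rate relative to control.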

[3] = test system: HFF; assay: Tested in vitro for cytotoxicity against the normal human diploid cells (HFF cells).; type: functional, cell-based
How it was run: (§1)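 Uninfected HFF or BSC-1 cells in the plaque-reduction plates were scored visually at 35- and 60-fold magnification on a 0 to 4+ scale on the staining day. IC50 was taken by regression against log concentration.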

[4] = test system: Human alphaherpesvirus 1; assay: Tested in vitro for antiviral activity against HSV-1 in plaque reduction assay.; type: functional, organism-based
How it was run: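 Plaque reduction used HSV-1 strain S-148 on BSC-1 (African green monkey kidney) monolayers. The inoculum held about 100 PFU, and compounds were dissolved in the overlay medium. IC50 was regressed from percent inhibition against log concentration. Acyclovir or ganciclovir positive controls were run, with sets rejected if the control deviated >1.5 SD from its mean.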

[5] = Tested in vitro for cytotoxicity against the monkey kidney cells (BSC-1 cells).; type: functional, cell-based; conditions: Cercopithecidae; how it was run: as §1
[6] = test system: Human betaherpesvirus 5; assay: Tested in vitro for antiviral activity against human cytomegalovirus (HCMV) in plaque reduction assay.; type: functional, organism-based
How it was run: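 HCMV Towne strain (plaque-purified P0) was used on HFF monolayers. The inoculum held about 50 PFU, and compounds were dissolved in the overlay medium. Plaques were enumerated. IC50 came from linear regression of percent inhibition against log concentration. Acyclovir or ganciclovir served as positive control, and a set was rejected if the control deviated >1.5 SD from its mean.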

[7] = Tested in vitro for cytotoxicity against the human neoplastic cell line (KB cells).; type: functional, cell-based
How it was run: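 KB cells were grown in MEM(H) with 10% calf serum. Incorporation of radiolabelled precursors into DNA, RNA and protein was measured. Separate IC50s came from regression against log concentration and the three were averaged. Values are averages of two to five experiments.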

[8] = test system: Human alphaherpesvirus 1; assay: Tested in vitro for antiviral activity against HSV-1 in yield reduction assay.; type: functional

**Q.** Which results are given for `N#Cc1cn([C@@H]2O[C@H](CO)[C@@H](O)[C@@H]2I)c2ncnc(N)c12`?
**A.** IC90 [1]: 20 µM; Control [2]: 24%; IC50 [3]: 100 µM; IC50 [4]: > 100 µM; IC50 [5]: > 100 µM; IC50 [6]: 40 µM

**Q.** With `[N-]=[N+]=N[C@H]1[C@H](O)[C@@H](CO)O[C@H]1n1cc(C(N)=O)c2c(N)ncnc21` as the compound, how does the IC90 [1] read?
**A.** The IC90 was 100 µM.

**Q.** What about the Control [2] of the same compound?
**A.** Its Control is 12%.

**Q.** And the IC50 [3]?
**A.** Its IC50 is 66 µM.

**Q.** What about the IC50 [4] of the same compound?
**A.** The IC50 was over 100 µM.

**Q.** What about the IC50 [5] of the same compound?
**A.** The IC50 was over 100 µM.

**Q.** And the IC50 [7]?
**A.** Its IC50 is 179 µM.

**Q.** What about the IC50 [6] of the same compound?
**A.** The IC50 was 28 µM.

**Q.** Which Control [2] does the source give for `NC(=O)c1cn([C@@H]2O[C@H](CO)[C@@H](O)[C@@H]2Cl)c2ncnc(N)c12` here?
**A.** Its Control is 73%.

**Q.** And the IC50 [3]?
**A.** The IC50 was over 100 µM.

**Q.** And the IC50 [4]?
**A.** Its IC50 is over 100 µM.

**Q.** What about the IC50 [5] of the same compound?
**A.** Its IC50 is over 100 µM.

**Q.** What about the IC50 [6] of the same compound?
**A.** Its IC50 is over 100 µM.

**Q.** With `N#Cc1cn([C@@H]2O[C@H](CO)[C@@H](O)[C@@H]2Br)c2ncnc(N)c12` as the compound, how does the IC90 [1] read?
**A.** Its IC90 is 90 µM.

**Q.** What about the Control [2] of the same compound?
**A.** The Control was 16%.

**Q.** What about the IC50 [3] of the same compound?
**A.** The IC50 was 181 µM.

**Q.** What about the IC50 [4] of the same compound?
**A.** Its IC50 is over 100 µM.

**Q.** What about the IC50 [5] of the same compound?
**A.** The IC50 was over 100 µM.

**Q.** What about the IC50 [6] of the same compound?
**A.** Its IC50 is 162 µM.

**Q.** For `NC(=O)c1cn([C@@H]2O[C@H](CO)[C@@H](O)[C@@H]2I)c2ncnc(N)c12`, which Control [2] is on record?
**A.** The Control was 38%.

**Q.** And the IC50 [3]?
**A.** Its IC50 is 100 µM.

**Q.** What about the IC50 [4] of the same compound?
**A.** The IC50 was over 100 µM.

**Q.** What about the IC50 [5] of the same compound?
**A.** Its IC50 is over 100 µM.

**Q.** What about the IC50 [6] of the same compound?
**A.** Its IC50 is over 100 µM.

**Q.** With `Nc1nc2c(ncn2COCCO)c(=O)[nH]1` [ACYCLOVIR] as the compound, how does the IC90 [1] read?
**A.** Its IC90 is 90 µM.

**Q.** What about the IC90 [8] of the same compound?
**A.** Its IC90 is 7 µM.

**Q.** What about the IC50 [3] of the same compound?
**A.** The IC50 was over 100 µM.

**Q.** And the IC50 [5]?
**A.** The IC50 was over 100 µM.

**Q.** What about the IC50 [7] of the same compound?
**A.** Its IC50 is over 100 µM.

— ChEMBL document CHEMBL1125150, “Arabinofuranosylpyrrolo[2,3-d]pyrimidines as potential agents for human cytomegalovirus infections” (J Med Chem, 1990)
